According to paper PMC3889630 (European Journal of Clinical Pharmacology, 2013):
“Also recorded” adds a separate entry of the source. Like-named read-outs stand apart in the source and are kept apart here.

Assays:
[1] = format: in vivo, human
Summary of the method: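 Severe renal impairment group (CLcr <30 mL/min) and matched healthy group (>90 mL/min), n=8 each, took one fasted morning 50 mg tablet. Total DTG and DTG-glucuronide measured by validated LC-MS/MS after acetonitrile extraction. Non-compartmental parameters log-transformed and compared by ANCOVA (gender fixed; age, BMI covariates) as geometric LS mean ratio impaired/healthy with 90 % CI.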

HIV = conditions: stated in discussion, no reference given; cited from earlier work
[2] = cited from earlier work
[3] = format: in vitro ADME, human
[4] = treatment-naïve subjects, SPRING-1; cited from earlier work
[5] = cited from earlier work; remark: listed apart in the source
[6] = Safety and tolerability after single 50 mg DTG dose; format: in vivo, human; conditions: both groups
Summary of the method: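 Open-label single-dose study in HIV-seronegative adults aged 18–70 y: 8 with severe renal impairment (24-h urine CLcr <30 mL/min) and 8 healthy (CLcr >90 mL/min), matched for gender, age (±5 y) and BMI (±25 %). Each took one 50 mg tablet in the morning, fasted, and stayed housed until the last PK sample. Clinical and laboratory safety checks throughout, plus follow-up 7–10 days post-dose.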

[7] = co-administration with darunavir/ritonavir, Phase 1 study; cited from earlier work

Row | t1/2 ratio of DTG-Gluc to DTG ([1]; both groups of subjects) | glucuronide exposure relative to parent DTG based on molar ratios ([1]; renally-impaired population) | Structure (SMILES) | antiviral activity (HIV) | share of DTG among drug-related components circulating in plasma [2] | renal elimination of unchanged drug ([2]; human) | GLS mean unbound plasma DTG concentration lower in renal impaired subjects ([3]; 3-hour time point) | GLS mean unbound plasma DTG concentration lower in renal impaired subjects ([3]; 24-hour time point) | effect of renal impairment on DTG fraction unbound in plasma ([3]; severe renal impairment vs healthy) | reduction in DTG exposure between the 50 mg and 10 mg once-daily doses [4] | mean elimination half-life shorter in renal impairment compared to controls ([1]; 50 mg single oral dose) | correlation between creatinine clearance and DTG PK parameters ([1]; Pearson, p > 0.1) | Cmax ([1]; human, plasma, oral, 50 mg, Cmax, range of values, DTG, healthy subjects) | bound to plasma proteins [5] | deaths or serious adverse events [6] | intensity of adverse events [6] | tolerability [6] | reduction of DTG trough concentration by DRV/r [7]
1 | ~1 | < 10% | C[C@@H]1CCO[C@H]2Cn3cc(C(=O)NCc4ccc(F)cc4F)c(=O)c(O[C@@H]4O[C@H](C(=O)O)[C@@H](O)[C@H](O)[C@H]4O)c3C(=O)N12 [DTG-Gluc, DTG-glucuronide] | no antiviral activity | – | – | – | – | – | – | – | – | – | – | – | – | – | –
2 | – | – | C[C@@H]1CCO[C@H]2Cn3cc(C(=O)NCc4ccc(F)cc4F)c(=O)c(O)c3C(=O)N12 [DTG, Dolutegravir] | – | > 97% | < 1 % of the dose | 14% | 49% | did not affect; also recorded: similar | 75% | 18% | No significant correlation | 820 to 3200 ng/mL | greater than 99% | No deaths or serious adverse events | mild (Grade 1) | well tolerated | 38%
